Source: PMC5632530 (Cell, 2017)
Values belong to the compound of their own block, whether it stands above or below them.

How the values were obtained:
[1] = tested on: 3T3-L1 mouse preadipocytes; test: Adipocyte phenotypic screen: lipid accumulation by Nile Red; type: cell-based; conditions: for adipogenic activity in adipogenesis-related assays, in words: compounds 10 μM, 3T3-L1; for effect of co-treatment on the pro-adipogenic effects of 25: 10 μM with 25 (10 μM), Nile Red staining or adipogenic gene expression
In short: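 3T3-L1 preadipocytes were induced two days post-confluence with dexamethasone (1 μM), IBMX (0.5 mM) and insulin (1 μg/ml), plus DMSO (0.1%), test compound (10 μM), test compound with probe, or rosiglitazone (2 μM). They were stained with Nile Red and Hoechst at day 7 of differentiation, imaged, and harvested for RNA. Mean ± SD, n = 3.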

cathepsin B (CTSB) = cathepsin B (CTSB) (Homo sapiens, UniProt P07858); test: Competition of FFF 9 labeling of the active-site proximal peptide of CTSB; type: binding
In short: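 Cells were treated with probe (200–250 μM) with or without competitor in serum-free DMEM, UV-crosslinked, and lysed. Probe-labeled proteins were clicked to light or heavy biotin-TEV-azide (100 μM final) with CuSO4, TBTA and TCEP. Samples were combined, streptavidin-enriched, trypsin-digested on bead and released by TEV cleavage (50 mM Tris pH 8, 0.5 mM EDTA, 1 mM DTT). Probe-modified peptides were quantified by LC-MS.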

PTGR2 [2] = target: T1, PTGR2 (Homo sapiens, UniProt Q8N8N7); type: binding
T1 sequence (Q8N8N7 whole entry): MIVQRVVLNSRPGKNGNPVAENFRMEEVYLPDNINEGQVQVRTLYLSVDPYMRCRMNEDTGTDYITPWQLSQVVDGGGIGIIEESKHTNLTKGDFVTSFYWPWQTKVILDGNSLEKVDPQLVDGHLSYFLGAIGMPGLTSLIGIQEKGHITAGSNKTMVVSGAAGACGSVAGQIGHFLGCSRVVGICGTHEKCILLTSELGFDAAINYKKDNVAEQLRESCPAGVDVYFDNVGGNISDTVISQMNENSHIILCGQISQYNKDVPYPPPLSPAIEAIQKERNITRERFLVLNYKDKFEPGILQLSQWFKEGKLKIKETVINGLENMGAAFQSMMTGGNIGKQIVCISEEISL
In short: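 HEK293T cells were transiently transfected with C-terminally FLAG-tagged human PTGR2 (pRK5, PEI). Cells at ~90% confluence were washed and treated in serum-free medium with probe plus competitor or DMSO for 30 min at 37°C, then irradiated at 365 nm for 10 min. Lysates (1 mg/mL) were clicked to TAMRA azide (25 μM) and fluorescence was read on gel. Curves: mean ± SD (n = 3 or 4), four-parameter fit.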

PTGR2 [3] = target: T1, PTGR2; test: cell-based
PPARγ = target: T2, PPARγ (Homo sapiens, UniProt P37231); test: PPARγ luciferase reporter assay, direct modulation of PPARγ; type: cell-based
T2 sequence (P37231 238-503 limits assumed): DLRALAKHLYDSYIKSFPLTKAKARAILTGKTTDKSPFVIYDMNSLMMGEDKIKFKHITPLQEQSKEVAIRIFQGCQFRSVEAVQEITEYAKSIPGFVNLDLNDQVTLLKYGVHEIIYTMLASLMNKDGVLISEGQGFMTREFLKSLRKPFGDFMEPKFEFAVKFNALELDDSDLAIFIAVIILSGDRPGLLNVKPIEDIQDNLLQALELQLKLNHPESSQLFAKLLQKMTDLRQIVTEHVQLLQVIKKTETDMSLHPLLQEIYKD

PTGR2 [4] = target: T1, PTGR2; test: In vitro LCMS-based activity assay for PTGR2; type: biochemical
ZADH2 = target: T3, ZADH2 (Homo sapiens, UniProt Q8N4Q0); test: MS-based competitive profiling with FFF 8: cross-reactivity with ZADH2; type: binding; conditions: competition of FFF 8 labeling
T3 sequence (Q8N4Q0 1-377): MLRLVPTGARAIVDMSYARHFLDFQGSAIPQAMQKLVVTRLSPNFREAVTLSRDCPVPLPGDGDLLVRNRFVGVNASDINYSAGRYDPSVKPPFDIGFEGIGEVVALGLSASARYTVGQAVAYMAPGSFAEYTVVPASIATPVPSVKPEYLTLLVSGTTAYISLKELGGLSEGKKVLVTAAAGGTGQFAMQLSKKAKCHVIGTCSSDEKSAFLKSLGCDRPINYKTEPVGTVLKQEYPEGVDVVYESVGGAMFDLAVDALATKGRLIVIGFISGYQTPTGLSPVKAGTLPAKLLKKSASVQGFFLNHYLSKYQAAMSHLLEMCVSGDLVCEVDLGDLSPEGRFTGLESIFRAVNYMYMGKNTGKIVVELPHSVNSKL
In short: (§1)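 SILAC-labeled HEK293T cells were used: heavy cells received FFF probe plus competitor and light cells received probe plus DMSO, in serum-free medium for 30 min at 37°C, followed by 365 nm UV for 10 min. Lysates (1.5 mg/mL) were mixed 1:1, clicked to biotin-azide, streptavidin-enriched, trypsin-digested and analysed by LC-MS. Ratios were averaged from ≥2 biological replicates.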

PTGR2 [5] = target: T1, PTGR2; type: cell-based; conditions: cells recombinantly expressing PTGR2
In short: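 HEK293T cells were co-transfected (PEI) with a UAS-luciferase reporter, GAL4-DBD or GAL4-DBD::PPARγ-LBD, and full-length PTGR2 as indicated. After 24 hr they were treated with DMSO, 15-keto-PGE2 (20 μM), test compounds, or rosiglitazone (2 μM) control. After 16 hr cells were lysed and luciferase activity was measured.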

endogenous PTGR2 = endogenous PTGR2 (Homo sapiens, UniProt Q8N8N7); type: binding
Chain of endogenous PTGR2 (Q8N8N7 whole entry): as the sequence (Q8N8N7 whole entry) above
In short: as §1

PGRMC2 = target: T4, PGRMC2 (Mus musculus, UniProt Q80UU9); test: Quantitative proteomic; type: binding
T4 sequence (Q80UU9 1-217): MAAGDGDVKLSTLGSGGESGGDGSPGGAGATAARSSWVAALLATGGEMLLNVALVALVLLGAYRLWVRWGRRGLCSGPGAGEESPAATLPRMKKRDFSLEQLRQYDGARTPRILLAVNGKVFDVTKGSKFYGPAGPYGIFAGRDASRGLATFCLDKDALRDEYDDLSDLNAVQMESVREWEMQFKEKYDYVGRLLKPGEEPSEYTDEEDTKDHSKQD

human PGRMC2 [6] = target: T5, human PGRMC2 (Homo sapiens, UniProt O15173); type: binding; conditions: HEK293T cells
T5 sequence (O15173 1-223): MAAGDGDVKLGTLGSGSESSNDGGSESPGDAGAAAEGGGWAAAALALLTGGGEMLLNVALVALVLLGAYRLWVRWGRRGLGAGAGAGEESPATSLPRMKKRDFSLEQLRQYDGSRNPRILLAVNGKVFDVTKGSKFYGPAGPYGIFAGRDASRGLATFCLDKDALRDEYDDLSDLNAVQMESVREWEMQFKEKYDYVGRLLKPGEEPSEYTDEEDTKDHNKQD
In short: (§2)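 HEK293T cells were transfected with human PGRMC2 and lysed 48 hr later. Lysates (1 mg/mL) were incubated with probe and competitor or DMSO for 30 min at room temperature, UV-irradiated, clicked to TAMRA azide, and analysed by in-gel fluorescence. Blockade curves: mean ± SD (n = 3 or 4), four-parameter non-linear fit.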

human PGRMC2 [7] = target: T5, human PGRMC2; test: In vitro gel-based competition of FFF probe 25 labeling of PGRMC2; type: binding
In short: as §2

PGRMC1 = PGRMC1 (Mus musculus, UniProt O55022); test: Quantitative proteomic; type: binding; conditions: 10 μM
Chain of PGRMC1 (O55022 whole entry): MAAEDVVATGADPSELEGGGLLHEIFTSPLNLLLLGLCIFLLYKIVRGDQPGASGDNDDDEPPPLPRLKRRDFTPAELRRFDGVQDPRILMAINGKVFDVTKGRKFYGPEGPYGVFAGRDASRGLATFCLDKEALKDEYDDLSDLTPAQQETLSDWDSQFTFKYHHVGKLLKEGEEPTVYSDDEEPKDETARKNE

non-adipocyte cell lines = test: Lipid accumulation in non-adipocyte cell lines; type: cell-based

SMILES: CCCC(=O)N[C@@H](C)C(=O)Nc1cc(OC)c2ccccc2c1 [Compound 28, (S)-N-(1-((4-methoxynaphthalen-2-yl)amino)-1-oxopropan-2-yl)butyramide]
adipogenic activity in adipogenesis-related assays, in words [1]: largely inactive

blockade of probe 9 interaction with CTSB peptide (aa 315–332) (cathepsin B (CTSB)): blocked
SMILES: CC(NC(=O)[C@H](Cc1ccccc1)NC(=O)OCc1ccccc1)C(=O)CF (some centres unmarked) [Z-FA-FMK]

increase in potency relative to 20, competition of 8-labeling (PTGR2 [2]): > 20 fold
IC50 (PTGR2 [3]): ~700 nM
increase in potency relative to 20, 15-keto-PGE2 reductase activity (PTGR2 [4]): > 20 fold
cross-reactivity with ZADH2, sequence-related homolog of PTGR2 (ZADH2): did not cross-react
rescue of 15-keto-PGE2-dependent PPARγ transcriptional activity (PTGR2 [5]): concentration-dependent rescue
inhibition of FFF 8 labeling of endogenous PTGR2 (endogenous PTGR2; 5 μM, HEK293T cells): complete inhibition
proteome-wide selectivity in blocking FFF 8 labeling, in words (endogenous PTGR2; HEK293T cells): excellent selectivity
inhibition at 0.5 µM (endogenous PTGR2; read-out: inhibition of FFF 8 labeling of endogenous PTGR2): ~80%
SMILES: COc1ccccc1N1CCN(C(=O)Cc2ccccc2)CC1 [Compound 22, 1-(4-(2-Methoxyphenyl)piperazin-1-yl)-2-phenylethan-1-one]
direct modulation of PPARγ (PPARγ): neither 22 nor 23 directly modulated PPARγ

SMILES: CCOC(=O)C1Cc2ccccc2CN1C(=O)c1ccc(SC)s1 (centres unmarked) [SR8278, reference compound]
effect of co-treatment on the pro-adipogenic effects of 25 [1]: blocked

competition of 25 (10 μM) enrichment of PGRMC2 (SILAC ratio) (PGRMC2; 10× competitor): > 3 fold
SMILES: CCCC(=O)N[C@@H](CC(C)C)C(=O)Nc1ccc2ccccc2c1 [Compound 27, (S)-2-butyramido-4-methyl-N-(naphthalen-2-yl)pentanamide]
adipogenic activity in adipogenesis-related assays, in words [1]: active
blockade of 25 labeling of recombinant human PGRMC2 by competitor (human PGRMC2 [6]): blocked in a concentration-dependent manner

SMILES: CC(C)(C)OC(=O)CN(Cc1ccc(Cl)cc1)Cc1ccc([N+](=O)[O-])s1 [GSK4112, reference compound]
effect of co-treatment on the pro-adipogenic effects of 25 [1]: had no effect

IC50 (human PGRMC2 [7]): 130 nM
SMILES: C=CC1=C(C)c2cc3[nH]c(cc4nc(cc5[nH]c(cc1n2)c(C)c5CCC(=O)O)C(CCC(=O)O)=C4C)c(C)c3C=C [protoporphyrn IX]

enrichment of PGRMC1 by 25 over 26 (PGRMC1): not preferentially enriched
preferential enrichment of PGRMC2 by 25 over 26 (SILAC ratio) (PGRMC2; 10 μM each, 30 min): > 3 fold
labeling of recombinant human PGRMC2 by FFF probe (human PGRMC2 [6]): strongly labeled
SMILES: C#CCCC1(CCC(=O)N[C@@H](CC(C)C)C(=O)Nc2ccc3ccccc3c2)N=N1 [Compound 25, (S)-2-(3-(3-(but-3-yn-1-yl)-3H-diazirin-3-yl)propanamido)-4-methyl-N-(naphthalen-2-yl)pentanamide]
lipid accumulation, in words ([1]; Nile Red): one of the highest levels of lipid accumulation
lipid accumulation in non-adipocyte cell lines (non-adipocyte cell lines): did not induce lipid accumulation

SMILES: CCCC(=O)N[C@@H](CC(C)C)C(=O)N[C@H]1CCCc2ccccc21 [Compound 29, (S)-2-butyramido-4-methyl-N-((S)-1,2,3,4-tetrahydronaphthalen-1-yl)pentanamide]
adipogenic activity in adipogenesis-related assays, in words [1]: inactive controls

SMILES: COc1ccccc1C1CCN(S(=O)(=O)Cc2ccccc2)CC1 [Compound 23, 1-(Benzylsulfonyl)-4-(2-methoxyphenyl)piperidine]
direct modulation of PPARγ (PPARγ): neither 22 nor 23 directly modulated PPARγ

SMILES: C#CCCC1(CCC(=O)N[C@@H](C)C(=O)Nc2cc(OC)c3ccccc3c2)N=N1 [Compound 26, (S)-3-(3-(but-3-yn-1-yl)-3H-diazirin-3-yl)-N-(1-((4-methoxynaphthalen-2-yl)amino)-1-oxopropan-2-yl)propanamide]
adipogenic activity in adipogenesis-related assays, in words [1]: much less adipogenic activity

SMILES: CCCC(=O)N[C@@H](CC(C)C)C(=O)NCCc1ccc2c(c1)OCO2 [Compound 30, (S)-N-(2-(benzo[d][1,3]dioxol-5-yl)ethyl)-2-butyramido-4-methylpentanamide]
adipogenic activity in adipogenesis-related assays, in words [1]: inactive controls
